Data: article PMC7509213 (iScience, 2020)
Read-outs that look alike come from different tables or passages of the source.

Key:
RPB1 subunit of RNAPII [1] = experiment: RPB1 degradation in PC3 cells under hypoxia; assay type: cell-based, human; conditions: PC3, 10 μM, 1% O2
PC3 cells = experiment: PC3 proliferation under hypoxia or normoxia; assay type: cell-based, human; conditions: for IC50: Homo sapiens, PC-3, 48 h
Summary of the method: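 PC3 cells seeded at 5,000/well and held at 1% O2 in a humidified chamber at 37°C for 48 h (normoxia 20% O2) before 48 h exposure to test compound. A 1 μCi [3H]-thymidine pulse per well was given for 6 h, then cells were harvested onto glass-fibre filters for scintillation counting. Proliferation is relative to DMSO, mean ± SEM, n = 3, and IC50 values were derived from these curves.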

RPB1 subunit of RNAPII [2] = experiment: RPB1 degradation in HeLa cells; assay type: cell-based, human
XPB = molecular target: T1, XPB (Homo sapiens, UniProt P19447); experiment: XPB degradation in cells; assay type: cell-based; conditions: 10 μM, western blot
T1 sequence (P19447 1-782): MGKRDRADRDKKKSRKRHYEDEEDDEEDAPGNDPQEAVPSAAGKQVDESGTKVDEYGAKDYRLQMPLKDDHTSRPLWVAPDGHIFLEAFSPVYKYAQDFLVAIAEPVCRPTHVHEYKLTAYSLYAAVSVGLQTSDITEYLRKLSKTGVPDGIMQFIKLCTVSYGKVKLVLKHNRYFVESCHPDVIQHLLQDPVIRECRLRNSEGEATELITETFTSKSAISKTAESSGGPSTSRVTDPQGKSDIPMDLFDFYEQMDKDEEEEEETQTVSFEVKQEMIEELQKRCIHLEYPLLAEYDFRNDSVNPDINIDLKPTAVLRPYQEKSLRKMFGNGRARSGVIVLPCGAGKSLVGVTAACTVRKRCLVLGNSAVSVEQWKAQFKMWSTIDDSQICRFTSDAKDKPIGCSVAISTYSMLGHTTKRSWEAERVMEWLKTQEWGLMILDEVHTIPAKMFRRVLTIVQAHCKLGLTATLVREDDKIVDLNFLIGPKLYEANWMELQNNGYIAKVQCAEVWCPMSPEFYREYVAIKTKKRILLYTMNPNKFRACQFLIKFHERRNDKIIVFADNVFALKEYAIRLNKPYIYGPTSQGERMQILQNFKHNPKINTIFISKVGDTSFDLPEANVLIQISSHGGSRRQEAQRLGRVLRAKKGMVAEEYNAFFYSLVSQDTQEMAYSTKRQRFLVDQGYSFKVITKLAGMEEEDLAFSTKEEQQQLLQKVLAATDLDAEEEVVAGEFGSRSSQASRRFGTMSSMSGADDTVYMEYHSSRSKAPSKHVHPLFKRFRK

[3] = lethal case dosed with 18 mg/m^2 F60008; ref Kitzen et al., 2009; cited from earlier work
TFIIH = TFIIH (Homo sapiens, UniProt P19447); experiment: DNA-dependent ATPase activity assay of purified TFIIH; assay type: biochemical; conditions: 200 nM
Summary of the method: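 Purified TFIIH, DNA-dependent ATPase assay. It was started with TFIIH, run for 2 h, and stopped with EDTA. Mixture was spotted on PEI-cellulose TLC and developed in 0.5 M LiCl/1 M HCOOH. Released 32Pi was quantified by phosphorimaging relative to DMSO, mean ± SE, n = 3.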

RPB1 subunit of RNAPII [4] = experiment: RPB1 degradation in C342T XPB knock-in cells; assay type: cell-based, human; conditions: 1μM

O=C(Oc1cccc(F)c1OC(=O)c1cccc(O)c1)c1cccc(O)c1 [WZB117, 2-Fluoro-6-(m-hydroxybenzoyloxy) phenyl m-hydroxybenzoate]
effect on RNAPII degradation triggered by 3 μM G-2 and hypoxia (RPB1 subunit of RNAPII [1]): antagonizes

COc1cccc2c1C(=O)c1c(O)c3c(c(O)c1C2=O)C[C@@](O)(C(=O)CO)C[C@@H]3O[C@H]1C[C@H](N)[C@H](O)[C@H](C)O1 [doxorubicin]
potency under hypoxia versus normoxia (PC3 cells; PC3, 1% O2 vs 20% O2): decreased

CC(=O)S[C@@H]1CC2=CC(=O)CC[C@]2(C)[C@H]2CC[C@@]3(C)[C@@H](CC[C@@]34CCC(=O)O4)[C@H]12 [spironolactone]
effect on RPB1 degradation induced by G-2 (RPB1 subunit of RNAPII [2]; 10 μM SP combined with 1 μM G-2): rescued RPB1 from degradation
stability of RPB1 (RPB1 subunit of RNAPII [2]; HeLa, 10 μM): no effect
degradation of XPB (XPB): caused degradation of the majority of XPB

CC(C)[C@]12O[C@H]1[C@@H]1O[C@]13[C@]1(O[C@H]1C[C@H]1C4=C(CC[C@@]13C)C(=O)OC4)[C@@H]2O [triptolide, (1S,2S,4S,5S,7R,8R,9S,11S,13S)-8-hydroxy-1-methyl-7-propan-2-yl-3,6,10,16 tetraoxaheptacyclo[11.7.0.0^2,4.0^2,9.0^5,7.0^9,11.0^14,18] icos-14(18)-en-17-one]
Maximum serum levels [3]: 58.5 ng/mL
ATPase activity of TFIIH (TFIIH): nearly completely inhibited
IC50 (PC3 cells; read-out: IC50, PC3 proliferation under hypoxia): 1.5 nM
IC50 (PC3 cells; read-out: IC50, PC3 proliferation under normoxia): 4.5 nM
fold enhancement of anti-proliferative effect (IC50) during hypoxia (PC3 cells; PC3, hypoxia vs normoxia): three-fold
effect size during hypoxia (PC3 cells; hypoxic PC3 cells): 0.71

α-amanitin
degradation of Rpb1 in C342T XPB isogenic cell line (RPB1 subunit of RNAPII [4]): induced the degradation of Rpb1
